Compound activity: PubChem BioAssay, The Scripps Research Institute Molecular Screening Center
TAAR1 antagonist – human TAAR1 antagonism; Q96RJ0; CHO RD-HGA16 TAAR1, Fluo-8 calcium fluorescence, antagonist; inhibition, % at 3 µM; hit rate 1.5% among 360,000; AID 624466;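 active means inhibition above a per-plate cutoff, the mean inhibition of test compounds on that plate plus 3 SD, cut at about 49% in these data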;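 further: 0% = DMSO plus EC80 beta-PEA response and 100% = DMSO alone without agonist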
Target sequence (Q96RJ0 whole entry, looked up): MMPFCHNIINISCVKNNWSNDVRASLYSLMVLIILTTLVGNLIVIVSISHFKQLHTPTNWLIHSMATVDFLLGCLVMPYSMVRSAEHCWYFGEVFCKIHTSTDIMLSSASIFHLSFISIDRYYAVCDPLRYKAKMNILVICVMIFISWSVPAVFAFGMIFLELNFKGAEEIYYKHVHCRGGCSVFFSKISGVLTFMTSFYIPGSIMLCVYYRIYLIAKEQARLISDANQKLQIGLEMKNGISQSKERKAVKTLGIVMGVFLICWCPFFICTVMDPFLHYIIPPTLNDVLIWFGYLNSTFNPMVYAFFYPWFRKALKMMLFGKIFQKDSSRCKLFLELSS
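test system = CHO RD-HGA16 cells bearing hTAAR1 | replication = singlicate | controls = DMSO-only wells and EC80 β-PEA-stimulated wells | reagent = EC80 β-phenethylamine stimulus | read-out basis = percent inhibition of PEA-evoked calcium signal, max/basal emission ratio | schedule = seeding 17-24 h prior, 75-min 37 °C, 30-min RT dye loading | signal = kinetic Fluo-8 calcium fluorescence measurement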
OXTR potentiate – potentiates the human oxytocin receptor response | P30559 | CHO-OTR cells, Fluo-8 calcium fluorescence, potentiator mode; 0% = oxytocin EC15, 100% = EC100 | activation, % at 3 µM | hit rate 0.061% among 320,000 | AID 2445;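 active means activation above that plate's cutoff, the mean activation of tested compounds plus 3 SD, cut at about 6.6% in these data, passing the limit was not always enough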;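 further: 100% uses oxytocin at 75 nM as the full agonist control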
Target sequence (P30559 whole entry, looked up): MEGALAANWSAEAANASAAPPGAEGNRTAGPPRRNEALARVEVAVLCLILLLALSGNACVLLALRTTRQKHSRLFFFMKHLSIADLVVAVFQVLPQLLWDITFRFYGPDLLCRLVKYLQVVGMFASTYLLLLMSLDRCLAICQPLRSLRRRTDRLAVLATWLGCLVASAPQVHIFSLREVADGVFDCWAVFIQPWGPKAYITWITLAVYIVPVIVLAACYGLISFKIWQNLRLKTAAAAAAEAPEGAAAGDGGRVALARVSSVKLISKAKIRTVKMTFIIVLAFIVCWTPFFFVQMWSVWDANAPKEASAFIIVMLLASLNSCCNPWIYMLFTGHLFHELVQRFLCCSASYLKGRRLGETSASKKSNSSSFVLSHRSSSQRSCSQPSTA
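Dosing: Single dose, 3.0 µM nominal final compound concentration | Material: Human OTR in CHO cells | Technique: Kinetic Fluo-8 calcium fluorescence | Benchmarks: EC15 oxytocin alone as 0%, 75 nM oxytocin as 100% | Probe or stimulus: Oxytocin at about EC15, sub-maximal agonist stimulus | Incubation: Compound 6 min at room temperature before oxytocin, 100 s read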
V1R ag counter – V1a receptor agonism, counter-screen for OXTR agonists. P37288. CHO-V1R cells, Fluo-8 calcium fluorescence, agonist mode; 0% DMSO, 100% 3 nM vasopressin. activation, % at 3 µM. hit rate 0.25% among 320,000. AID 2797;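 active means activation above the mean activation of all tested compounds plus 3 SD, per screening run, cut at about 20% in these data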;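 further: signal is peak over basal fluorescence ratio across a 100 second FLIPR read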
OXTR agonist – human OXTR agonism; P30559; CHO-OTR cells, Fluo-8 calcium fluorescence; normalized: DMSO 0%, oxytocin 100%; activation, % at 3 µM; hit rate 0.32% among 320,000; AID 2435;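 active means activation above the mean of all tested compounds plus 3 SD, cutoff set per screening run, cut at about 20% in these data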;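 further: peak over basal fluorescence ratio from a 100 s FLIPR kinetic read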
TAAR1 agonist – human TAAR1 agonism. activation, % at 3 µM. AID 624467. hit rate 0.99% among 360,000. CHO RD-HGA16 TAAR1, Fluo-8 calcium fluorescence; vehicle wells 0%, saturating PEA agonist 100%. Q96RJ0;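 active means activation above the mean activation of all test compounds in the run plus 3 SD, cut at about 38% in these data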
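System: CHO-derived RD-HGA16 cells with stable Gα16 and human TAAR1. Times: 17-24 h plating, Fluo-8 75 min 37 °C, 30 min RT. Measured by: calcium-sensitive Fluo-8 signal, excitation 470-495, emission 515-575 nm. Read-out basis: % activation relative to PEA EC100 response. Control set: DMSO and PEA EC100. Repeats: no replicates (n 1).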
TAAR1 ag confirm – human TAAR1 agonism, confirmed | shares compounds with TAAR1 agonist | CHO RD-HGA16 TAAR1, Fluo-8 calcium fluorescence; scaled: DMSO 0%, maximal phenethylamine 100% | hit rate 82% among 2,400 | activation, % at 3 µM;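 active means activation above a cutoff set at the run's mean compound activation plus 3 SD, cut at about 39% in these data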
Ga16 ag counter – nonselective agonist in parental cells, TAAR1 agonist counter-screen. shares compounds with TAAR1 agonist. CHO-Ga16 parental, Fluo-8 calcium fluorescence; normalized to maximal ATP response, DMSO zero. activation, % at 3 µM. hit rate 50% among 2,400. AID 651787;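 active means activation above the run cutoff, the mean activation over all tested wells plus 3 SD, cut at about 12% in these data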;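 further: 0% = DMSO wells and 100% = maximal ATP response on the peak over basal ratio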
TAAR1 desensitize – counter-screen for human TAAR1 agonists: agonists that desensitize TAAR1. shares compounds with TAAR1 agonist. CHO RD-HGA16 hTAAR1, Fluo-8 calcium, beta-PEA response inhibition. inhibition, % at 3 µM. hit rate 46% among 2,400. AID 651951;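 active means inhibition above the run cutoff, the mean inhibition of all test compounds plus 3 SD, cut at about 49% in these data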;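 further: beta-PEA stimulus applied at its EC80; loss of beta-PEA calcium signal after compound pretreatment read as receptor desensitization; 0% = DMSO with beta-PEA at EC80 and 100% = DMSO alone without agonist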
Ga16 nonsel ant – nonselective Ga16 antagonism, counter-screen; inhibition, % at 3 µM; shares compounds with TAAR1 agonist; hit rate 39% among 2,400; CHO-Ga16 ATP-induced calcium, Fluo-8 fluorescence;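 active means inhibition above the plate's mean compound inhibition plus 3 SD, computed per plate, cut at about 22% in these data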;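 further: 0% = EC80 ATP with DMSO and 100% = DMSO wells without ATP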
* = called active by the depositor. Most compounds without a hit are left out; they make up all but 2.3% or so of the library.

How did O=C(N/N=C\c1c(O)ccc2ccccc12)c1cncc(Br)c1 do in these assays?
TAAR1 antagonist: 59*; OXTR potentiate: -17; V1R ag counter: 155*; OXTR agonist: 152*; TAAR1 agonist: 121*; TAAR1 ag confirm: 72*; Ga16 ag counter: 90*; TAAR1 desensitize: 52*; Ga16 nonsel ant: 58*

How did Cc1cc(C)n(C(CC(=O)N2CCc3ccccc3C2)C(=O)O)n1 (configuration not stated) do in these assays?
TAAR1 antagonist: 90*; OXTR potentiate: 4; V1R ag counter: 0; OXTR agonist: 1; TAAR1 agonist: 102*; TAAR1 ag confirm: 107*; Ga16 ag counter: 4; TAAR1 desensitize: 94*; Ga16 nonsel ant: 4

How did Cc1nn(-c2ccccc2)c(C)c1NC(=O)COC(=O)c1ccc(NC(=O)CC#N)cc1 do in these assays?
TAAR1 antagonist: 28; OXTR potentiate: -7; V1R ag counter: 3; OXTR agonist: 1; TAAR1 agonist: 11

What do the screens show for `COc1ccc(CNC(=O)c2sc(=O)n(Cc3ccccc3C)c2C)cc1`?
TAAR1 antagonist: 70*; TAAR1 agonist: 106*; TAAR1 ag confirm: 122*; Ga16 ag counter: 82*; TAAR1 desensitize: 85*; Ga16 nonsel ant: 54*

What do the screens show for `COc1ccc(C[C@@H]2CN3C(=NC[C@@H]3C)N2CCNC(=O)c2ccc(C)c(Br)c2)cc1`?
TAAR1 antagonist: 4; OXTR potentiate: -4; V1R ag counter: 0; OXTR agonist: -1; TAAR1 agonist: 45*; TAAR1 ag confirm: 54*; Ga16 ag counter: 15*; TAAR1 desensitize: 6; Ga16 nonsel ant: 11

Results for O=C(O)CCCC(=O)Nc1ccc(Oc2ncnc3cc(Cl)ccc23)nc1 ?
TAAR1 antagonist: -16; OXTR potentiate: -1; V1R ag counter: -1; OXTR agonist: 0; TAAR1 agonist: 1

What do the screens show for `O=C1CC(NCCc2ccccc2)C(=O)N1CCc1ccccc1` (configuration not stated)?
TAAR1 antagonist: 10; OXTR potentiate: 1; V1R ag counter: 2; OXTR agonist: 1; TAAR1 agonist: 61*; TAAR1 ag confirm: 63*; Ga16 ag counter: 3; TAAR1 desensitize: 11; Ga16 nonsel ant: 14

Results for CCC1(c2ccc(F)cc2)NC(=O)N(CC(=O)Nc2ccccc2Cl)C1=O (configuration not stated) ?
TAAR1 antagonist: 17; OXTR potentiate: -15; V1R ag counter: 22*; OXTR agonist: 23*; TAAR1 agonist: 80*; TAAR1 ag confirm: 72*; Ga16 ag counter: 36*; TAAR1 desensitize: 33; Ga16 nonsel ant: 19

What do the screens show for `CC(=O)Nc1cc(-c2ccccc2N(C)C)cn2c(-c3ccccc3)cnc12`?
TAAR1 antagonist: 40; TAAR1 agonist: 19

How did CC(=O)c1ccc(OCCCOc2cccc3cccnc23)cc1 do in these assays?
TAAR1 antagonist: 4; TAAR1 agonist: 7

Results for CCCCc1c(Cc2ccccc2)ncn1CCc1ccccc1OC ?
TAAR1 antagonist: 55*; TAAR1 agonist: 49*; TAAR1 ag confirm: 68*; Ga16 ag counter: 7; TAAR1 desensitize: 60*; Ga16 nonsel ant: 56*

How did CC1=CC(O)(c2ccccn2)P(=O)(c2ccccc2)C=C1C (configuration not stated) do in these assays?
TAAR1 antagonist: -9; TAAR1 agonist: 1

How did COC(=O)c1ccc(N)c2c(N)ccc(C(=O)OC)c12 do in these assays?
TAAR1 antagonist: -11; TAAR1 agonist: 1

Results for C=CCCC1CN(Cc2ccc(OC)cc2)S(=O)(=O)c2c(Oc3ccc(C)cc3)cccc2O1 (configuration not stated) ?
TAAR1 antagonist: -11; TAAR1 agonist: 0

How did O=C(O)C1C2CCC(C2)C1C(=O)NCCc1cccc(Cl)c1 (configuration not stated) do in these assays?
TAAR1 antagonist: 86*; OXTR potentiate: -7; V1R ag counter: 0; OXTR agonist: 1; TAAR1 agonist: 76*; TAAR1 ag confirm: 88*; Ga16 ag counter: -1; TAAR1 desensitize: 73*; Ga16 nonsel ant: 0

How did N#Cc1cc(C(=O)c2ccccc2O)cn(-c2nccs2)c1=O do in these assays?
TAAR1 antagonist: 71*; OXTR potentiate: -12; V1R ag counter: 55*; OXTR agonist: 90*; TAAR1 agonist: 126*; TAAR1 ag confirm: 90*; Ga16 ag counter: 84*; TAAR1 desensitize: 65*; Ga16 nonsel ant: 59*

Results for CCCc1cc(=O)[nH]c(SCC(=O)N2CCc3ccccc3C2)n1 ?
TAAR1 antagonist: 55*; OXTR potentiate: 0; V1R ag counter: 0; OXTR agonist: 0; TAAR1 agonist: 85*; TAAR1 ag confirm: 92*; Ga16 ag counter: 5; TAAR1 desensitize: 29; Ga16 nonsel ant: 0

How did COc1ccc(-c2cc3nc(-c4ccccc4)cc(N4CCCC(O)C4)n3n2)cc1 (configuration not stated) do in these assays?
TAAR1 antagonist: 41; OXTR potentiate: -13; V1R ag counter: 0; OXTR agonist: 1; TAAR1 agonist: 6

Results for COc1cccc(NC(=O)N2CCCC2C(=O)NCc2ccc(Cl)cc2)c1 (configuration not stated) ?
TAAR1 antagonist: -24; OXTR potentiate: 2; V1R ag counter: 0; OXTR agonist: -2; TAAR1 agonist: 0

What do the screens show for `Cc1cc2nc(-c3ccc[nH]c3=O)n(Cc3ccccc3F)c2cc1C`?
TAAR1 antagonist: -12; TAAR1 agonist: 11

Results for COc1ccc(OC)c(NC(=O)Nc2cccc3ccccc23)c1 ?
TAAR1 antagonist: -6; OXTR potentiate: -5; V1R ag counter: -1; OXTR agonist: -2; TAAR1 agonist: 2

Results for Cn1c(=O)cc2c3c(c(N4CCCCC4)ccc31)C(=O)c1ccccc1-2 ?
TAAR1 antagonist: 5; OXTR potentiate: 2; V1R ag counter: -1; OXTR agonist: -3; TAAR1 agonist: 0
